Source: ChEMBL document CHEMBL5055631, “Antitumor properties of novel sesquiterpene lactone analogs as NFκB inhibitors that bind to the IKKβ ubiquitin-like domain (ULD)” (Eur J Med Chem, 2021)

Assays:
Assay type in all cases: functional
[1] = test system: NCI/ADR-RES; experiment: Anticancer activity against human NCI/ADR-RES cells assessed as cell growth inhibition incubated for 48 hrs by SRB method
Procedure, shortened: (§1)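 NCI-60 panel (DTP). Cells in RPMI 1640 with 5% FBS, 2 mM L-glutamine, seeded at 5,000–40,000 per well by doubling time and preincubated 24 h at 37 °C, 5% CO2. Time-zero plates TCA-fixed. DMSO stocks diluted in medium with gentamicin, tested at 100 μM, 10 μM, 1 μM, 0.1 μM and 10 nM for 48 h. Cells fixed with cold TCA, stained with SRB, absorbance read at 515 nm.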

[2] = test system: COLO 205; experiment: Anticancer activity against human COLO 205 cells assessed as cell growth inhibition incubated for 48 hrs by SRB method
[3] = test system: PC-3; experiment: Anticancer activity against human PC-3 cells assessed as cell growth inhibition incubated for 48 hrs by SRB method; procedure, shortened: as §1
[4] = test system: CCRF-CEM; experiment: Anticancer activity against human CCRF-CEM cells assessed as cell growth inhibition incubated for 48 hrs by sulforhodamine B assay
[5] = test system: BT-549; experiment: Anticancer activity against human BT-549 cells assessed as cell growth inhibition incubated for 48 hrs by SRB method; procedure, shortened: as §1
[6] = test system: SNB-75; experiment: Anticancer activity against human SNB-75 cells assessed as cell growth inhibition incubated for 48 hrs by SRB method
[7] = test system: SNB-19; experiment: Anticancer activity against human SNB-19 cells assessed as cell growth inhibition incubated for 48 hrs by SRB method; procedure, shortened: as §1
[8] = test system: HCT-116; experiment: Anticancer activity against human HCT-116 cells assessed as cell growth inhibition incubated for 48 hrs by SRB method; procedure, shortened: as §1
[9] = test system: UO-31; experiment: Anticancer activity against human UO-31 cells assessed as cell growth inhibition incubated for 48 hrs by SRB method
Procedure, shortened: (§2)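 NCI-60 panel, SRB assay. Time-zero plates were TCA-fixed. Compounds came from DMSO stocks and were tested at 100 μM, 10 μM, 1 μM, 0.1 μM and 10 nM for 48 h. Cells were fixed with cold TCA and stained with 0.4% SRB, and the dye was solubilized in 10 mM Tris base with A515 read.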

[10] = test system: MDA-MB-231; experiment: Anticancer activity against human MDA-MB-231 cells assessed as cell growth inhibition incubated for 48 hrs by SRB method; procedure, shortened: as §1
[11] = test system: SW-620; experiment: Anticancer activity against human SW-620 cells assessed as cell growth inhibition incubated for 48 hrs by SRB method
[12] = test system: OVCAR-4; experiment: Anticancer activity against human OVCAR-4 cells assessed as cell growth inhibition incubated for 48 hrs by SRB method
[13] = test system: SF-268; experiment: Anticancer activity against human SF-268 cells assessed as cell growth inhibition incubated for 48 hrs by SRB method; procedure, shortened: as §1
[14] = Anticancer activity against human HS 578T cells assessed as cell growth inhibition incubated for 48 hrs by SRB method
[15] = test system: NCI-H460; experiment: Anticancer activity against human NCI-H460 cells assessed as cell growth inhibition incubated for 48 hrs by SRB method; procedure, shortened: as §1
[16] = test system: NCI-H23; experiment: Anticancer activity against human NCI-H23 cells assessed as cell growth inhibition incubated for 48 hrs by SRB method; procedure, shortened: as §1
[17] = test system: NCI-H226; experiment: Anticancer activity against human NCI-H226 cells assessed as cell growth inhibition incubated for 48 hrs by SRB method; procedure, shortened: as §1
[18] = test system: SK-MEL-28; experiment: Anticancer activity against human SK-MEL-28 cells assessed as cell growth inhibition incubated for 48 hrs by SRB method; procedure, shortened: as §1
[19] = test system: 786-0; experiment: Anticancer activity against human 786-0 cells assessed as cell growth inhibition incubated for 48 hrs by SRB method; procedure, shortened: as §1
[20] = test system: SF-295; experiment: Anticancer activity against human SF-295 cells assessed as cell growth inhibition incubated for 48 hrs by SRB method; procedure, shortened: as §1
[21] = test system: KM12; experiment: Anticancer activity against human KM12 cells assessed as cell growth inhibition incubated for 48 hrs by SRB method; procedure, shortened: as §1
[22] = test system: TK-10; experiment: Anticancer activity against human TK-10 cells assessed as cell growth inhibition incubated for 48 hrs by SRB method
Procedure, shortened: as §2, with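 “assay. Cells grown in RPMI 1640 with 5% FBS and 2 mM L-glutamine, seeded at 5,000–40,000 cells/well depending on doubling time, and preincubated 24 h at 37 °C with 5% CO2.” for “assay.”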

[23] = test system: A549; experiment: Anticancer activity against human A549 cells assessed as cell growth inhibition incubated for 48 hrs by SRB method; procedure, shortened: as §1
[24] = test system: LOX IMVI; experiment: Anticancer activity against human LOX IMVI cells assessed as cell growth inhibition incubated for 48 hrs by SRB method
[25] = test system: MCF7; experiment: Anticancer activity against human MCF7 cells assessed as cell growth inhibition incubated for 48 hrs by SRB method; procedure, shortened: as §1
[26] = test system: MDA-MB-468; experiment: Anticancer activity against human MDA-MB-468 cells assessed as cell growth inhibition incubated for 48 hrs by SRB method; procedure, shortened: as §1
[27] = test system: OVCAR-8; experiment: Anticancer activity against human OVCAR-8 cells assessed as cell growth inhibition incubated for 48 hrs by SRB method; procedure, shortened: as §1
[28] = test system: M14; experiment: Anticancer activity against human M14 cells assessed as cell growth inhibition incubated for 48 hrs by SRB method; procedure, shortened: as §1
[29] = test system: EKVX; experiment: Anticancer activity against human EKVX cells assessed as cell growth inhibition incubated for 48 hrs by SRB method; procedure, shortened: as §1
[30] = test system: UACC-257; experiment: Anticancer activity against human UACC-257 assessed as cell growth inhibition incubated for 48 hrs by SRB method
Procedure, shortened: as §2, with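 “assay. Cells grown in RPMI 1640 with 5% FBS and 2 mM L-glutamine, seeded at 5,000–40,000 cells/well depending on doubling time, and preincubated 24 h at 37 °C with 5% CO2.” for “assay.”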

[31] = test system: NCI-H522; experiment: Anticancer activity against human NCI-H522 cells assessed as cell growth inhibition incubated for 48 hrs by SRB method
[32] = test system: ACHN; experiment: Anticancer activity against human ACHN cells assessed as cell growth inhibition incubated for 48 hrs by SRB method; procedure, shortened: as §1
[33] = test system: SF-539; experiment: Anticancer activity against human SF-539 cells assessed as cell growth inhibition incubated for 48 hrs by SRB method
[34] = test system: UACC-62; experiment: Anticancer activity against human UACC-62 cells assessed as cell growth inhibition incubated for 48 hrs by SRB method
Procedure, shortened: as §2, with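 “assay. Cells grown in RPMI 1640 with 5% FBS and 2 mM L-glutamine, seeded at 5,000–40,000 cells/well depending on doubling time, and preincubated 24 h at 37 °C with 5% CO2.” for “assay.”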

[35] = test system: SR; experiment: Anticancer activity against human SR cells assessed as cell growth inhibition incubated for 48 hrs by SRB method; procedure, shortened: as §1
[36] = test system: HT-29; experiment: Anticancer activity against human HT29 cells assessed as cell growth inhibition incubated for 48 hrs by SRB method; procedure, shortened: as §1
[37] = test system: HL-60(TB); experiment: Anticancer activity against human HL-60(TB) cells assessed as cell growth inhibition incubated for 48 hrs by SRB method
[38] = test system: RXF 393; experiment: Anticancer activity against human RXF 393 cells assessed as cell growth inhibition incubated for 48 hrs by SRB method; procedure, shortened: as §1
[39] = test system: HOP-92; experiment: Anticancer activity against human HOP-92 cells assessed as cell growth inhibition incubated for 48 hrs by SRB method
[40] = test system: RPMI-8226; experiment: Anticancer activity against human RPMI-8226 cells assessed as cell growth inhibition incubated for 48 hrs by SRB method

Row | Structure (SMILES) | GI50 [1] [nM] | GI50 [2] [nM] | GI50 [3] [nM] | GI50 [4] [nM] | GI50 [5] [nM] | GI50 [6] [nM] | GI50 [7] [nM] | GI50 [8] [nM] | GI50 [9] [nM] | GI50 [10] [nM] | GI50 [11] [nM] | GI50 [12] [nM] | GI50 [13] [nM] | GI50 [14] [nM] | GI50 [15] [nM] | GI50 [16] [nM] | GI50 [17] [nM] | GI50 [18] [nM] | GI50 [19] [nM] | GI50 [20] [nM] | also measured
1 | C=C1C(=O)O[C@H]2[C@H]1CC/C(COC(=O)NCc1ccc(OC)cc1)=C\CC[C@@]1(C)O[C@@H]21 | 1460 | 240 | 350 | 260 | 620 | 740 | 700 | 190 | 190 | 370 | 220 | 290 | 750 | 270 | 2740 | 550 | 480 | 1180 | 490 | 10800 | GI50 [21]: 2350 nM; GI50 [22]: 310 nM; GI50 [23]: 2430 nM; GI50 [24]: 270 nM; GI50 [25]: 1870 nM; GI50 [26]: 240 nM; GI50 [27]: 490 nM; GI50 [28]: 190 nM; GI50 [29]: 1290 nM; GI50 [30]: 1520 nM; GI50 [31]: 170 nM; GI50 [32]: 180 nM; GI50 [33]: 320 nM; GI50 [34]: 2860 nM; GI50 [35]: 300 nM; GI50 [36]: 260 nM; GI50 [37]: 260 nM; GI50 [38]: 270 nM; GI50 [39]: 240 nM; GI50 [40]: 260 nM
2 | C=C1C(=O)O[C@H]2[C@H]1CC/C(COC(=O)NCCc1ccc(OC)cc1)=C\CC[C@@]1(C)O[C@@H]21 | 2650 | 1940 | 2730 | 1980 | 2020 | 4090 | 8650 | 1340 | 1550 | 1920 | 2510 | 2610 | 10600 | 1890 | 12200 | 4340 | 4110 | 8970 | 2770 | 13500 | GI50 [21]: 8360 nM; GI50 [22]: 2520 nM; GI50 [23]: 13200 nM; GI50 [24]: 1380 nM; GI50 [25]: 8080 nM; GI50 [26]: 1550 nM; GI50 [27]: 3410 nM; GI50 [28]: 1980 nM; GI50 [29]: 7450 nM; GI50 [30]: 1470 nM; GI50 [31]: 1820 nM; GI50 [32]: 1760 nM; GI50 [33]: 1790 nM; GI50 [34]: 1710 nM; GI50 [35]: 2070 nM; GI50 [36]: 2150 nM; GI50 [37]: 2340 nM; GI50 [38]: 1720 nM; GI50 [39]: 1990 nM; GI50 [40]: 2850 nM
3 | C=C1C(=O)O[C@H]2[C@H]1CC/C(COC(=O)NCc1cc(OC)cc(OC)c1)=C\CC[C@@]1(C)O[C@@H]21 | 1820 | 1350 | 1660 | 470 | 1610 | 1990 | 5320 | 770 | 680 | 720 | 1120 | 2120 | 2460 | 580 | 3010 | 1840 | 2020 | 1660 | 1600 | 7780 | GI50 [21]: 2800 nM; GI50 [22]: 1590 nM; GI50 [23]: 2580 nM; GI50 [24]: 540 nM; GI50 [25]: 2720 nM; GI50 [26]: 580 nM; GI50 [27]: 1700 nM; GI50 [28]: 1640 nM; GI50 [29]: 2060 nM; GI50 [30]: 270 nM; GI50 [31]: 340 nM; GI50 [32]: 1700 nM; GI50 [33]: 1540 nM; GI50 [34]: 1200 nM; GI50 [35]: 320 nM; GI50 [36]: 1200 nM; GI50 [37]: 1690 nM; GI50 [38]: 1290 nM; GI50 [39]: 1420 nM; GI50 [40]: 1800 nM
4 | C=C1C(=O)O[C@H]2[C@H]1CC/C(COC(=O)NCc1ccccc1OC)=C\CC[C@@]1(C)O[C@@H]21 | 2290 | 1750 | 1790 | 480 | 1470 | 2440 | 1570 | 540 | 1040 | 690 | 760 | 1570 | 2200 | 490 | 3730 | 1740 | 2110 | 1710 | 2450 | 5020 | GI50 [21]: 3530 nM; GI50 [22]: 1380 nM; GI50 [23]: 3070 nM; GI50 [24]: 1430 nM; GI50 [25]: 3130 nM; GI50 [26]: 660 nM; GI50 [27]: 1780 nM; GI50 [28]: 1100 nM; GI50 [29]: 1980 nM; GI50 [30]: 1350 nM; GI50 [31]: 350 nM; GI50 [32]: 1160 nM; GI50 [33]: 1530 nM; GI50 [34]: 1840 nM; GI50 [35]: 670 nM; GI50 [36]: 1220 nM; GI50 [37]: 1610 nM; GI50 [38]: 1270 nM; GI50 [39]: 1490 nM; GI50 [40]: 1770 nM
